Screening results deposited in PubChem BioAssay by The Scripps Research Institute Molecular Screening Center.
GalR3 antag: antagonists of human GalR3; HEK293 GalR3-CNG cAMP membrane potential fluorescence; galR3 body fused to GalR1 C-terminus; O60755; 360,000 compounds, 0.44% hits; inhibition, % at 3 µM; AID 651719;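 active means inhibition above the screen-wide average plus 3 SD, cut at about 13% in these data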;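 further: forskolin and galanin both at EC90 stimulate the cells; cAMP rise reported by CNG channel membrane potential dye signal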
Target sequence (O60755 1-299 limits assumed): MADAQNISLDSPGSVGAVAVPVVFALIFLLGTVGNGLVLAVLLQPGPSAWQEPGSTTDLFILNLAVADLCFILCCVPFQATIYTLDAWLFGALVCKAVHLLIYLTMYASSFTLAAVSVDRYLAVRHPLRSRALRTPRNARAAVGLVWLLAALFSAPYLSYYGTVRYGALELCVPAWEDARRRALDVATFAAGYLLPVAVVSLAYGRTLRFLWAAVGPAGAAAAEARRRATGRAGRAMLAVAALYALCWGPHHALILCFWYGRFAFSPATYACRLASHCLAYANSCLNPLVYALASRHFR
OX1R antag-1: blocks the human orexin 1 receptor; 330,000 compounds, 1.8% hits; OX1R-expressing cells, FRET antagonist read-out; inhibition, % at 6.6 µM; O43613; in the data active means inhibition mostly above about 38%, no sharp cut-off; inactive means mostly below about 40%
Target sequence (O43613 whole entry, looked up): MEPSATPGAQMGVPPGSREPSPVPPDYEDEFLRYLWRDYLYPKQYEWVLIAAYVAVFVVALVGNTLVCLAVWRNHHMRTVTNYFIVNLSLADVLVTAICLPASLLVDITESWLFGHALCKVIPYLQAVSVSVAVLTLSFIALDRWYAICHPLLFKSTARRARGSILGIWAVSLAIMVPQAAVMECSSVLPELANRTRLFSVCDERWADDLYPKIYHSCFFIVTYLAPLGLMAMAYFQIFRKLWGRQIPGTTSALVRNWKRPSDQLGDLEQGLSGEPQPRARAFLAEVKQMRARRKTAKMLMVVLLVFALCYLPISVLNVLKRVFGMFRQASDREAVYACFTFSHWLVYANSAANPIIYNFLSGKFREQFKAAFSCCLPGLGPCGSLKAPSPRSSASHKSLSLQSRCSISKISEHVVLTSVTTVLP
OX1R antag-2: antagonists of human orexin 1 receptor | O43613 | CHO/OX1R cells, Fluo-8 calcium fluorescence, orexin A | inhibition, % at 5 µM | 330,000 compounds, 0.43% hits;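 active means inhibition above its plate's threshold, mean inhibition of all tested compounds on the plate plus 3 SD, cut at about 37% in these data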
TAAR1 antag: human TAAR1 antagonism; Q96RJ0; CHO RD-HGA16 TAAR1, Fluo-8 calcium fluorescence, antagonist; inhibition, % at 3 µM; 360,000 compounds, 1.5% hits; AID 624466;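 active means inhibition above a per-plate cutoff, the mean inhibition of test compounds on that plate plus 3 SD, cut at about 49% in these data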
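Test system: hTAAR1-expressing CHO RD-HGA16 cells, Gα16-coupled; Probe or stimulus: EC80 β-phenethylamine stimulus; Compound dosing: single nominal final test compound concentration of 3 µM; Timing: 140 s kinetic read after compound, 140 s after agonist; Signal: Fluo-8 calcium-sensitive fluorescence; Measure: % inhibition of agonist calcium response; Controls: DMSO and EC80 PEA controls.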
CHO parental Ca: counter-screen for OX1R antagonists: effect in parental CHO cells; parental CHO-K1, ATP-induced calcium, Fluo-8 fluorescence; inhibition, % at 5.6 µM; 330,000 compounds, 0.63% hits; AID 463079;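 active means inhibition above that plate's mean sample inhibition plus 3 SD, cut at about 26% in these data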
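Assay system: parental CHO cells; Read-out basis: percent inhibition of ATP-evoked calcium rise, normalized to controls; Benchmarks: ATP and no-ATP DMSO wells; Compound dosing: single nominal dose of 5.6 µM per compound; Signal: Fluo-8 calcium dye fluorescence; Also added: ATP as calcium-mobilizing challenge; Repeats: singlicate.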
TAAR1 ag: human TAAR1 agonism | Q96RJ0 | CHO RD-HGA16 TAAR1, Fluo-8 calcium fluorescence; vehicle wells 0%, saturating PEA agonist 100% | activation, % at 3 µM | 360,000 compounds, 0.99% hits;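 active means activation above the mean activation of all test compounds in the run plus 3 SD, cut at about 38% in these data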
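Signal – calcium-sensitive Fluo-8 signal, excitation 470-495, emission 515-575 nm · System – RD-HGA16 (CHO) cells co-expressing Gα16 and hTAAR1 · Incubation – 17-24 h seeding, 75 min 37 °C dye, 30 min RT · Compound dosing – 3 µM single concentration · Repeats – no replicates (n 1)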
Large screens that a line does not name were inactive. The list is not random: actives were taken first. Their share in the collection is about 4.2%.

OC1(c2ccc(Cl)cc2)CCN(Cc2cn[nH]c2-c2ccc(F)cc2)CC1	TAAR1 ag 41.4
COc1ccc(-n2c(O)c(/C=N/NS(=O)(=O)c3cc(C)ccc3C)c3ccccc3c2=O)cc1OC	TAAR1 antag 50, TAAR1 ag 42
COc1cc(NC(=O)c2cccs2)c(OC)cc1NC(=O)CCC(=O)Nc1ccc2ncccc2c1	TAAR1 antag 53 (no result: OX1R antag-1, OX1R antag-2, CHO parental Ca)
O=S(=O)(c1ccc(Br)c2nsnc12)N1CCOCC1	OX1R antag-1 40
CN(C)CCN(Cc1ccc(Cl)cc1)c1ccccn1	none
COc1ccc([C@@H]2CC=C(C(=O)O)[C@H](c3ccc(F)cc3)N2S(=O)(=O)c2ccc(Cl)cc2)cc1	none
Cc1nc2c(-c3ccccc3)c(C)[nH]n2c(=O)c1Cc1ccccc1	none
Cc1cccc(Cn2nc(C)c(NC(=O)c3ccc(F)cc3)c2C)c1	none
CC(=O)N1CCc2c(sc(NC(=O)C3CCCN3S(=O)(=O)c3cccs3)c2C(N)=O)C1 (configuration not stated)	OX1R antag-1 39
O=C(O)/C=C\C(=O)Nc1cc(O)ccc1[N+](=O)[O-]	none
Nc1sc2c(c1C(=O)c1ccccc1)CCCC2	none
O=C(C1CCCN(c2ncnc3c2nc2n3CCCCC2)C1)N1CCN(c2cccc(Cl)c2)CC1 (configuration not stated)	TAAR1 antag 87.8, TAAR1 ag 40.4
COCCCNC(=O)C(=O)NC1CCCCCC1	none
CCCC(=O)Nc1ccc(C(=O)N2CCCC2)cc1	none
COc1ccc(NC(=O)c2sc3nc(C)nc(N4CCN(c5ccccn5)CC4)c3c2C)cc1Cl	none
O=C(NCCc1ccncc1)Nc1ccc(Cl)cc1	none
Cc1ccc(S(C)(=O)=NC(=O)NC(=O)c2c(Cl)cccc2Cl)cc1 (configuration not stated)	none
CCC(=O)NC1=C(Cl)C(=O)C(NC(=O)CC)=C(Cl)C1=O	TAAR1 antag 50, TAAR1 ag 46 (no result: OX1R antag-1, OX1R antag-2, CHO parental Ca)
O=C(CCn1c(=S)[nH]c2ccccc2c1=O)NCCSCc1ccccc1	none
COc1ccc(NC(C)C(=O)N/N=C/c2ccc([N+](=O)[O-])s2)cc1 (configuration not stated)	none
O=C(Nc1cccc(O)c1)c1noc2c1CCc1ccccc1-2	OX1R antag-1 37
S=C(NCc1ccc2c(c1)OCO2)NC1CC1	none
O=C1c2ccccc2S(=O)(=O)c2cc(C(=O)N3CCN(C(=O)c4ccccc4)CC3)ccc21	none
CCOC(=O)c1ccc(NC(=O)c2cc3c(s2)CCC3)cc1	OX1R antag-1 69.7
Cc1cc(C(=O)N[C@H](c2ccccc2)[C@@]2(C)C[C@@H]2[C@@H](C)C(=O)Nc2ccc3ccccc3c2)no1	TAAR1 antag 53
Cc1ccc(/C=N/Nc2nncn2N)cc1	OX1R antag-1 43.3
Nn1cnnc1N/N=C/c1ccc(Cl)c([N+](=O)[O-])c1	OX1R antag-1 61.1
O=C(Nc1cccc(F)c1)Nc1cccc(Cl)c1	none
O=C(CNC(=O)c1cccs1)N=Nc1c(O)[nH]c2ccc([N+](=O)[O-])cc12	OX1R antag-1 40.8
COCOc1cc(O)c2c(=O)c(OCOC)c(-c3ccc(OCOC)c(OCOC)c3)oc2c1	none
COc1ccc(C(N)c2csc(Nc3cc(Oc4ccccc4)ncn3)n2)cc1 (configuration not stated)	TAAR1 ag 38.0 (no result: OX1R antag-1, OX1R antag-2, CHO parental Ca)
Cc1nc(N2CCN(c3ccccc3)CC2)nc2c1C(=O)CCC2	TAAR1 antag 57
Cc1nc2n(n1)C(O)c1cc([N+](=O)[O-])ccc1S2 (configuration not stated)	OX1R antag-1 92.5 (no result: GalR3 antag, TAAR1 antag, TAAR1 ag)
CC(/C=N/NC(=O)c1ccncc1)=C\c1ccc(C(C)C)cc1	TAAR1 antag 49
Cc1c(NC(=O)C2CCCN2S(=O)(=O)c2cccc3nsnc23)cccc1C(=O)O (configuration not stated)	OX1R antag-1 48
CC(C)(C)C(=O)/C=c1\[nH]c(=O)/c(=C\c2ccc(F)cc2)s1	none
CCc1ccccc1NC(=O)CCS(=O)(=O)c1ccc2c(c1)CCCN2C(C)=O	none
Cc1ccc(OCCCN2CCC(C(O)(c3ccccc3)c3ccccc3)CC2)cc1	none (no result: OX1R antag-1, OX1R antag-2, CHO parental Ca)
O=C(N/N=C/c1cc(Cl)cc([N+](=O)[O-])c1O)C1CC1	none
CCN1CCN(C(=O)c2ccc3c(c2)S(=O)(=O)c2ccccc2C3=O)CC1	OX1R antag-1 60.2
O=S(=O)(Nc1cccnc1)c1ccccc1	none
CNC(=O)/C(=C\c1ccc([N+](=O)[O-])cc1)NC(C)=O	OX1R antag-1 73.1
Cc1ccc2nc3c(cc(C(=O)NCc4ccco4)c(=N)n3C3CCCC3)c(=O)n2c1	none
Cc1nc2ccccc2c2c1C(=O)N(C)C2=O	none
COc1ccc(CC2=CC(=O)c3ccccc3C2=O)cc1	OX1R antag-1 38.9
COc1cc(Nc2ccc(C(=O)O)cc2[N+](=O)[O-])cc(OC)c1	OX1R antag-1 54
O=C(N/N=C/c1ccc(Cl)c([N+](=O)[O-])c1)C1CC1	OX1R antag-1 59.1
CCc1nc(SCC(=O)Nc2ccc(C(=O)O)cc2)n[nH]1	none
Cc1ccc(OCC(=O)NNC(=O)c2cc3ccccc3o2)cc1	none
Cc1cc(C(=O)COC(=O)c2ccc(CO)cc2)c(C)n1CC1COc2ccccc2O1 (configuration not stated)	TAAR1 antag 49.5
Cc1ccc(C(=O)N/C(=C\c2ccc([N+](=O)[O-])cc2)C(=O)NCCc2ccccc2)cc1	TAAR1 ag 43.1
O=C(CCc1ccccc1)Nc1cccc(NC(=O)CCc2ccccc2)c1	OX1R antag-1 48.2
Cc1ccc(S(=O)(=O)N2CCCCC2)cc1	none
COc1ccc2sc(-c3ccccc3OC)c(-c3ccc(OC)nc3)c2c1	none
O=C(Nc1ccc(C(F)(F)F)cc1)C1CCCN1S(=O)(=O)c1cccc2cccnc12 (configuration not stated)	OX1R antag-1 36
CCNc1nc(NC(C)C)nc(N(C#N)CCOc2ccccc2)n1	none
O=C(Nc1ccc(Cl)c(Cl)c1)Nc1nccs1	TAAR1 ag 43
O=S(=O)(Cc1ccccc1)Cc1cnc(Cl)s1	none
Fc1ccc2cnc(-c3ccccc3)c(-c3cc(C(F)(F)F)cc(C(F)(F)F)c3)c2c1	none
